Experimental data reported in ChEMBL document CHEMBL4513216, “Probing the Open Global Health Chemical Diversity Library for Multistage-Active Starting Points for Next-Generation Antimalarials” (ACS Infect Dis, 2020).

Test: Toxicity liver stage against HepG2, at 10uM
Assay type: cell-based
Design: test concentration 10 uM, cell line HepG2-A16-CD81EGFP
Settings: human, HepG2-A16-CD81EGFP cells; read-out: INHIBITION
In short: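 Uninfected HepG2-A16-CD81EGFP cells, 3 × 10^3 per well, 1536-well, plated on prespotted compound at 10 μM final, parasite-free screening media added to match infected plates; puromycin 10 μM positive, DMSO 0.5% negative; run in parallel with 48 h PbLuc assay at 37 °C, 5% CO2; viability by CellTiter-Glo luminescence, normalized to controls.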

SMILES	cytotoxicity at 10 µM [%]
Cc1cccc(NC(=O)C2CC(=O)n3cnnc3S2)c1 (stereo not given)	2.37
c1ccc2c(Cc3nnc([C@H]4CCN(C5CCC5)C4)o3)c[nH]c2c1	-0.0653
CS(=O)(=O)NC[C@H]1OC[C@@H](NC2CCC(F)(F)CC2)[C@@H]1O	0.644
CN1Cc2cc(F)ccc2N(CC(O)C(F)(F)F)CCC1=O (stereo not given)	1.06
Cn1ccc2cc(C(=O)N3CC[C@@]4(O)CCCC[C@H]4C3)ccc21	-46.8
CC(=O)Nc1ccc(SCC(=O)NCC2CCCO2)nn1 (stereo not given)	-16.7
O=C(NCCC(O)c1ccco1)c1ccco1 (stereo not given)	7.94
O=S(=O)(NCCC(O)c1ccoc1)c1ccc(Cl)s1 (stereo not given)	-0.847
Cc1cccc(CS(=O)(=O)NCc2nn(C)c3c2CCCC3)c1	2.37
CC(=O)N1CCC2(CCCN(C(=O)CCN3CCCCC3)C2)C1 (stereo not given)	0.906
Cc1cccc(N2CC3(CCN(S(=O)(=O)c4cccs4)C3)CC2=O)c1 (stereo not given)	-1.21
Cc1nc(-c2cnn(C)c2)nc2c1CN(C(=O)c1cccnc1)CC2	2.68
Cc1cccc(CN2C[C@@H]3CN(C(=O)c4conc4C)C[C@@H]3C2=O)c1	2.66
Cc1noc([C@@H]2C[C@H]3OCC[C@H]3N(S(=O)(=O)c3ccccc3)C2)n1	-126
CCc1c(C(=O)O)nnn1-c1cc(C)cc(C)c1	-6.69
Cc1nc(-c2ccccc2F)sc1C(=O)N1CCC(=O)CC1	-7.42
O=C(c1cccs1)N1C[C@H]2CC[C@@]3(N=C(c4ccccc4)NC3=O)[C@H]2C1	-9.84
Cc1ccccc1CN1CCN(c2ncnc3c2NC(=O)CN3)CC1	6.78
Cc1cccc(NC(=O)CN2C(=O)CC(C)(C)c3ccccc32)n1	2.2
Cc1nc(N)cc(C2CCN2CCC(N)=O)n1 (stereo not given)	-1.21
Cc1ccnn1CCC(=O)N1CCCC[C@]2(C)NC(=O)CCC[C@H]12	-0.822
COCC(=O)N1C[C@@H](c2cccc(OC)c2)[C@@]2(CCCCC(=O)N2)C1	1.62

SMILES	cytotoxicity at 10 µM [%]
Nc1ccc(CC2CCCN(Cc3c[nH]cn3)C2)nn1 (stereo not given)	-0.701
COCCC(=O)N1CCC(c2cncc(Oc3cccnc3)n2)CC1	-9.55
CCC(=O)N1CCCC1c1csc(Nc2cnccn2)n1 (stereo not given)	-2.8
CC(C)c1ncc(CN2CCCC(CO)C2)cn1 (stereo not given)	-1.49
OCc1cn(Cc2cccc(C(F)(F)F)c2)nn1	8.02
O=C(C1CCCS1)N1CCOc2cccc(F)c21 (stereo not given)	-6.54
COC(=O)c1ncccc1N1CCC(C(O)c2ccccc2)CC1 (stereo not given)	-4.11
CC(C)(NC(=O)c1scnc1Cl)c1ccccc1	-10.9
O=C(c1cnc(-c2ccccc2)s1)N1CCC2(CC1)OCCO2	2.42
CCC(=O)NC(CC(C)C)c1cccs1 (stereo not given)	6.18
CC(CNC(=O)c1cccnc1O)Cn1cccn1 (stereo not given)	0.144
CC(C)c1ocnc1C(=O)N1CCC2(CC1)OCCO2	0.0416
CC(=O)c1sc(C(NC(=O)c2ccccc2)C2CC2)nc1C (stereo not given)	-15.5
CCOc1ccc2cc(C(=O)NCCC(=O)N(C)C)[nH]c2c1	-6.16
Cc1ccccc1C1(CNCc2cnc(N3CCOCC3)nc2)CC1	-8.23
COC1CCN(CCNC(=O)NC(C)c2ccc(F)c(F)c2)CC1 (stereo not given)	9.88
CC(=O)N1CCN(CCNc2snc(Cl)c2C#N)CC1	5.69
CN(Cc1cnn(C)c1)S(=O)(=O)N1CCCCCC1	-1.43
Cc1ccc(OCC(=O)NCc2sccc2C)nc1	-0.509
O=C(C1CCCC1)N1CCCC1c1nnc2n1CCCCC2 (stereo not given)	-2.58
O=c1c2cccnc2cnn1CC(O)c1ccc(F)c(F)c1 (stereo not given)	-7.44
CN(CCCc1cc(-c2cccc(F)c2)n[nH]1)C(=O)CCn1cncn1	-132

SMILES	cytotoxicity at 10 µM [%]
O=C(c1cccnc1)N(CCO)Cc1cc(Br)ccc1F	12.7
COC(=O)c1cccc(S(=O)(=O)NC(=O)CC2CCCC2)c1	-9.68
O=C(CCc1nc(C2CC2)no1)c1ccc2c(c1)OCCO2	-7.04
O=C(COc1ccccc1NCc1ccc(F)cc1)N1CCOCC1	-2.82
CN(CC(N)=O)C(=O)c1csc(Br)c1	3
Cc1cc(=O)n2ncnc2n1CC(O)c1cc(F)ccc1F (stereo not given)	1.7
Cc1[nH]ccc1C(=O)Nc1cccc(CN2CCC(O)CC2)c1	0.149
COc1ccc(C2CCCN2S(=O)(=O)N(C)CC(C)C)cc1 (stereo not given)	-6.72
CN(C)C(=O)C1CCCN1CCCNC(=O)c1ccccc1F (stereo not given)	-20.2
CSCC(CCO)NC(=O)Nc1cccc(Br)c1 (stereo not given)	-7.69
CSCC(CCO)NC(=O)Nc1cc(Br)ccc1C (stereo not given)	-11.1
CS(=O)(=O)N1CCCC12CCN(Cc1ccoc1)CC2	-3.98
O=C(c1ccoc1)N1CC[C@H]2C[C@@H](c3ccncn3)O[C@@H]2C1	-76.1
CS(=O)(=O)NCc1cc(-c2cc(F)cc(F)c2)nc(N2CCOCC2)n1	-9.24
COc1ccc(Cn2c(CCc3c(C)n[nH]c3C)n[nH]c2=O)cc1	-144
Cc1ccccc1OCC1CCCN(C(=O)Cc2c[nH]c(=O)[nH]c2=O)C1 (stereo not given)	-136
CCc1nc(CN(C)C(=O)CSC)no1	2.25
Cc1nnc(CCNC(=O)[C@H]2CNC[C@@H](C(=O)N3CCCC3)C2)s1	-113
Cc1nn2cc(CNc3nccc(CCC(F)(F)F)n3)nc2s1	-8.27
COc1c(C)cc(C(C(=O)O)N(C)Cc2ccn[nH]2)cc1C (stereo not given)	2.82
CN(C)C(=O)c1nc(CN2CC(c3ccccc3)CC2=O)no1 (stereo not given)	0.624
CC(C)n1cnnc1CN(C)C(=O)c1ccc[nH]1	-0.371

SMILES	cytotoxicity at 10 µM [%]
CC(C)[C@@H]1CN(Cc2c[nH]nc2-c2ccc(F)cc2)C[C@H]1NS(C)(=O)=O	-0.882
O=C1OCCN1Cc1ccc(C(F)(F)F)cc1F	-0.419
COc1cccc(-c2n[nH]c3c2CN(C(=O)c2ccncc2)CC3)c1	-5.55
CCc1nc(C)c(C(=O)N[C@@H]2c3ccccc3C[C@@H]2O)o1	4.57
O=C(O)c1cc(-c2cn[nH]c2)cc(S(=O)(=O)N2CCSCC2)c1	-8.26
Cc1ccc(CN2CC[C@@]3(O)CCN(S(=O)(=O)N(C)C)C[C@H]3C2)cc1C	-1.42
COc1ccc(CCN2C(=O)O[C@@H]3CN(C4CCOCC4)C[C@@H]32)cc1	6.86
COc1ccccc1CN(C)C(=O)c1cc(CN2CCC(O)CC2)on1	-26.7
CN1CCCN(C[C@@H]2CN(C(=O)CCC3CCCC3)C[C@@H]2CO)CC1	-20.6
Cn1cc(CN2CC[C@@H]3[C@@H](CCC(=O)N3CCc3c[nH]cn3)C2)cn1	-9.73
CCc1nc(C)cn1C(=O)Nc1ccc(C)cc1	-1.64
Cn1c(=O)c2cc(C(=O)NCc3ccncc3)ccc2n(C)c1=O	-11.1
CS(=O)(=O)c1ccc(C(=O)NCCNc2ncccn2)cc1	-5.15
Cc1nc(C)n(CC2CN(CCOc3cccc(C#N)c3)CCO2)n1 (stereo not given)	-13.2
CCCNC(=O)NC(=O)CNC(C)(C)c1ccc2c(c1)OCCO2	-14.7
CC(C)n1cc(CN2CCCN(C(=O)CC3CCCO3)CC2)cn1 (stereo not given)	-12.4
Cn1cc(NC(=O)C2CC(c3ccccc3)C2)ccc1=O (stereo not given)	-4.42
COc1ncccc1C(=O)N1CCCC(n2ccnc2)C1 (stereo not given)	-5.1
Cn1cc(CN2CCCN(C(=O)c3sccc3C#N)CC2)cn1	-1.37
COc1ccsc1C(=O)N1CCCC(n2nc(C)cc2C)C1 (stereo not given)	-9.41
Cc1cc(C)n(C2CCCN(C(=O)Cc3cccs3)C2)n1 (stereo not given)	-20.8
CN(Cc1ccncc1)C(=O)NCc1nnc2n1CCCCC2	-26

SMILES	cytotoxicity at 10 µM [%]
Cc1cnc(C(=O)N2CCCN(c3nc(C)cs3)CC2)cn1	-8.81
O=C(Cc1csc(-c2ccco2)n1)N1CCSCC1	-16.2
Cc1cnn(CC2CN(Cc3nc(-c4cccnc4)no3)CCO2)c1 (stereo not given)	-20.5
NC(=O)NC(=O)CCN1CCCN(c2nccs2)CC1	11.1
Cc1cc(C)n(CC2CCCCN2CCCS(N)(=O)=O)n1 (stereo not given)	6.28
O=C(Cc1ccccn1)N1CCN(C(=O)c2cccc3[nH]ncc23)CC1	-2.48
Cn1cnnc1C1CCCN(C(=O)NCCc2ccccc2F)C1 (stereo not given)	-1.88
Cc1noc(C2CN(Cc3ccc4c(c3)CCO4)C2)n1	-0.478
c1cc(CN2CCCC3(COCCN(Cc4c[nH]nn4)C3)C2)cs1 (stereo not given)	8.59
Cn1cccc1C(=O)NCc1cn2c(n1)CN(CC1CCOCC1)CC2	8.33
COc1cc(CNCC(O)c2ccc(C)cc2)cc2c1OCO2 (stereo not given)	-0.282
O=C(c1cscn1)N1CCC2(CCN(Cc3cccs3)CC2)C1	3.91
CC(=O)N1CCC2(CC1)C(=O)N(CC1CCN(C)CC1)c1ccccc12	1.73
CN(C)CCN1CCc2c(nnn2C)C1COCc1ccccc1 (stereo not given)	-90.3
Cc1nc(CN2C(=O)C[C@@H]3[C@@H]2CCN3CC2CCOCC2)cs1	-135
Cc1ccc(NC2COC3(CCN(Cc4ccn(C)n4)CC3)C2)nn1 (stereo not given)	-1.68
O=C(Nc1cnccn1)[C@H]1CC[C@@H]2[C@@H](CCN2Cc2ccccn2)O1	-139
CNC(=O)CN1CCc2c(CNc3nccs3)n[nH]c2C1	3.25
O=C(NCc1cccs1)[C@H]1CC[C@@H]2[C@@H](CCN2C2CCC2)O1	-6.34
Cn1ccnc1CN1CCC2(CC1)CN(c1ccccc1)C(=O)CO2	-0.414
CCN1CCC2(CC1)CC(NCc1cccc(C)n1)c1ccccc1O2 (stereo not given)	-1.46
CN(C)C(c1ccccn1)C1CCC(CNC(=O)CC2CCCC2)CC1 (stereo not given)	9.43
